# ChEMBL document CHEMBL1759978, “Synthesis and biological evaluation of fatty acyl ester derivatives of 2',3'-didehydro-2',3'-dideoxythymidine” (Bioorg Med Chem Lett, 2011)
# Calls of active or inactive are those of the source. No cut-off for these calls is given here.
# Legend:
# [1] = system: Human immunodeficiency virus 1; test: Antiviral activity against Human immunodeficiency virus 1 BAL by MAGI assay; type: functional, organism-based
# [2] = system: Human immunodeficiency virus 1; test: Antiviral activity against Human immunodeficiency virus 1 3B by MAGI assay; type: functional, organism-based
# Homo sapiens [3] = species on record: Homo sapiens; test: Spermicidal activity against human sperm assessed as immobolizing sperm treated for 10 mins by microscopy relative to control; type: functional
# HeLa = test: Cytotoxicity against human HeLa P4/R5 cells by MTS assay; type: cell-based; settings: read-out: EC50 (the source's name)
# [4] = system: Human immunodeficiency virus 1; test: Antiviral activity against Human immunodeficiency virus 1 3B infected in human SupT1 cells by cell-associated transmission assay; type: functional, organism-based; settings: SUP-T1
# Homo sapiens [5] = species on record: Homo sapiens; test: Spermicidal activity against human sperm assessed as sperm tail response at 1 mg/ml for 10 mins by microscopy relative to control; type: functional
# CCRF-CEM [6] = test: Cellular uptake in human CCRF-CEM cells at 10 uM after 1 to 8 hrs by flow cytometry; type: ADME, cell-based
# Summary of the method: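 CCRF-CEM T lymphoblastoid cells grown to 70% confluency, then exposed to 10 of the fluorescein-tagged conjugates for 1, 2, 4 and 8 h, with DMSO and free 5(6)-carboxyfluorescein as controls. Uptake was read by flow cytometry in the FITC channel as the mean fluorescence of 10,000 cells, in triplicate.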
# CCRF-CEM [7] = test: Cellular uptake in human CCRF-CEM cells at 10 uM after 1 hr by real time fluorescence microscopy; type: ADME, cell-based
# Summary of the method: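 Live CCRF-CEM cells were incubated 1 h with 10 of the fluorescein-labelled conjugates, with DMSO and free 5(6)-carboxyfluorescein as controls, then imaged by fluorescence light microscopy.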
# CCRF-CEM [8] = test: Cellular uptake in human CCRF-CEM cells at 10 uM after 1 to 8 hrs measured after 5 mins trypsin wash off by flow cytometry relative to control; type: ADME, cell-based
# [9] = system: Human immunodeficiency virus 1; test: Antiviral activity against Human immunodeficiency virus 1 infected in human CEM-SS cells assessed as inhibition of viral replication; type: functional, organism-based; settings: Human immunodeficiency virus 1, CEM-SS
SMILES,EC50 [1] [µM],EC50 [2] [µM],EC50 [4] [µM],Drug uptake (CCRF-CEM [6]),Drug uptake (CCRF-CEM [7]),Drug uptake (CCRF-CEM [8]),EC50 [9] [µM],Activity (Homo sapiens [3]),CC50 (HeLa) [µM],Activity (Homo sapiens [5])
CCSCCCCCCCCCCCC(=O)OC[C@@H]1C=C[C@H](n2cc(C)c(=O)[nH]c2=O)O1,5.8,14.4,46.5,–,–,–,–,inactive,> 200,inactive
O=C(O)c1ccc2c(c1)C1(OC2=O)c2ccc(O)cc2Oc2cc(O)ccc21,–,–,–,–,Not Active,–,–,–,–,–
Cc1cn([C@H]2C=C[C@@H](CO)O2)c(=O)[nH]c1=O [STAVUDINE],28.1,26.8,136,–,–,–,–,–,–,–
CCSCCCCCCCCCCCC(=O)O,–,–,–,–,–,–,9.4,–,–,–
Cc1cn([C@H]2C=C[C@@H](COC(=O)CCCCCCCCCCCN=[N+]=[N-])O2)c(=O)[nH]c1=O,3.1,6.7,22.4,–,–,–,–,inactive,> 200,inactive
CCCCCCCCCCCCCC(=O)OC[C@@H]1C=C[C@H](n2cc(C)c(=O)[nH]c2=O)O1,12.4,78.3,> 230,–,–,–,–,inactive,> 200,inactive

# Further lines, with some results ahead:
EC50 [1] [µM],EC50 [2] [µM],EC50 [4] [µM],Drug uptake (CCRF-CEM [6]),Drug uptake (CCRF-CEM [7]),Drug uptake (CCRF-CEM [8]),EC50 [9] [µM],SMILES,Activity (Homo sapiens [3]),CC50 (HeLa) [µM],Activity (Homo sapiens [5])
–,–,–,Active,Active,Active,–,Cc1cn([C@H]2C=C[C@@H](COC(=O)CCCCCCCCCCCNC(=O)c3ccc(-c4c5ccc(=O)cc-5oc5cc(O)ccc45)c(C(=O)O)c3)O2)c(=O)[nH]c1=O,–,–,–
–,–,–,Not Active,Not Active,–,–,Cc1cn([C@H]2C=C[C@@H](COC(=O)CCNC(=O)c3ccc(-c4c5ccc(=O)cc-5oc5cc(O)ccc45)c(C(=O)O)c3)O2)c(=O)[nH]c1=O,–,–,–
2.3,14.9,> 206,–,–,–,–,Cc1cn([C@H]2C=C[C@@H](COC(=O)CCCCCCCCCCCBr)O2)c(=O)[nH]c1=O,–,> 200,–
